In ChEMBL document CHEMBL1138494, “Human glucagon receptor antagonists with thiazole cores. A novel series with superior pharmacokinetic properties” (J Med Chem, 2009):
Active and inactive are the calls of the source. No cut-off for these calls is given here.

Target: T1, Gastric inhibitory polypeptide receptor (Homo sapiens, UniProt P48546)
T1 sequence (P48546 whole entry): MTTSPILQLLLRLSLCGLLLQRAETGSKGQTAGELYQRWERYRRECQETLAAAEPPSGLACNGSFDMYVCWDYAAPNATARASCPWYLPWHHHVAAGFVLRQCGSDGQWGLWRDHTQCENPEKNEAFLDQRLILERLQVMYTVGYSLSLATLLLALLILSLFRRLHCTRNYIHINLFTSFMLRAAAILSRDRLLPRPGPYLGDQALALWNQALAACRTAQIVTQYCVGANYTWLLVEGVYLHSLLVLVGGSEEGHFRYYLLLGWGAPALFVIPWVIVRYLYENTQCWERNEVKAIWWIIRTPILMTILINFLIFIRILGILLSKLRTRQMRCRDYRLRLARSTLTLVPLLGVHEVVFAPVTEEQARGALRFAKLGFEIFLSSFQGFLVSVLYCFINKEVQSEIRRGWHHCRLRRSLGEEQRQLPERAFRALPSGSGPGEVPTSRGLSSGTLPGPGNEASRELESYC
Assay: Displacement of [125I]porcine GIP from human recombinant GIPR receptor expressed in BHK cells by scintillation proximity assay
Assay type: cell-based
Settings: not given

IC50 [nM]	SMILES
389	O=C(O)CCNC(=O)c1ccc(CN(c2ccc(C3=CCCCC3)cc2)c2nc(-c3ccccc3)cs2)cc1
950	O=C(O)CCNC(=O)c1ccc(CN(c2ccc3c(c2)CCC3)c2nc(-c3ccc(OC(F)(F)F)cc3)cs2)cc1
> 1000	O=C(NC[C@@H](O)C(=O)O)c1ccc(CN(c2ccc3c(c2)CCC3)c2nc(-c3ccc(OC(F)(F)F)cc3)cs2)cc1
1100	O=C(O)CCNC(=O)c1ccc(CN(c2ccc3c(c2)CCC3)c2nc(-c3ccc(C(F)(F)F)cc3)cs2)cc1
633	Cc1cc(N(Cc2ccc(C(=O)NCCC(=O)O)cc2)c2nc(-c3ccc(C(F)(F)F)cc3)cs2)ccc1C(C)C

Target: T2, Glucagon receptor (Homo sapiens, UniProt P47871)
T2 sequence (P47871 whole entry): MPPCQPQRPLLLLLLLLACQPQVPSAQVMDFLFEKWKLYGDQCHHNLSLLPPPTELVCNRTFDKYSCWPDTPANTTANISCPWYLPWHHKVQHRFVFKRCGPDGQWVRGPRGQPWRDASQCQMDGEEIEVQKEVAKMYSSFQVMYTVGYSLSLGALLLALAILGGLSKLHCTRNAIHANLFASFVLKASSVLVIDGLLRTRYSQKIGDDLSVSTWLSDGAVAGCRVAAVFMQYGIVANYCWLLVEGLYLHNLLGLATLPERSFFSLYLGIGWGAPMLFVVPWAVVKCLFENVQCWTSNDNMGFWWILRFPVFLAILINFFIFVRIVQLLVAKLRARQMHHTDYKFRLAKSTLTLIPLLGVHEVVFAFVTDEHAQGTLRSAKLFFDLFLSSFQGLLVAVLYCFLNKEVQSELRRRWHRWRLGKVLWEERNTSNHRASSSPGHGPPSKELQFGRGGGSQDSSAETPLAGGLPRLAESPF
Assay: Binding affinity to human recombinant glucagon receptor expressed in BHK cells by membrane filter assay
Assay type: cell-based
Settings: not given

IC50 [nM]	SMILES
96	O=C(O)CCNC(=O)c1ccc(CN(c2ccc3c(c2)CCC3)c2nc(-c3ccc(OC(F)(F)F)cc3)cs2)cc1
64	O=C(O)CCNC(=O)c1ccc(CN(c2ccc3c(c2)CCC3)c2nc(-c3ccc(C(F)(F)F)cc3)cs2)cc1
93	Cc1cc(N(Cc2ccc(C(=O)NCCC(=O)O)cc2)c2nc(-c3ccc(C(F)(F)F)cc3)cs2)ccc1C(C)C

Tested on: not listed separately
Assay: Oral bioavailability in fasted Sprague-Dawley rat at 3.34 mg/kg by HTLC-MS/MS analysis
Assay type: ADME, organism-based
Settings: in vivo
How it was run: (§1)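 Separate intravenous and peroral dosing arms per compound, with plasma concentration followed against time. Oral bioavailability (F_po) is reported per compound together with the intravenous half-life and clearance. The dose used for each arm is listed per compound.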

bioavailability [%]	SMILES
87	O=C(O)CCNC(=O)c1ccc(CN(c2ccc3c(c2)CCC3)c2nc(-c3ccc(OC(F)(F)F)cc3)cs2)cc1
89	O=C(O)CCNC(=O)c1ccc(CN(c2ccc3c(c2)CCC3)c2nc(-c3ccc(C(F)(F)F)cc3)cs2)cc1

Tested on: not listed separately
Assay: Clearance in fasted Sprague-Dawley rat at 1.9 mg/kg, iv and 3.7 mg/kg, po by HTLC-MS/MS analysis
Assay type: ADME, organism-based
Settings: in vivo
How it was run: (§2)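 Rats were dosed intravenously and perorally in separate arms, and plasma concentration-time profiles were obtained. Half-life was taken from the iv arm. Clearance, oral bioavailability, Cmax and Tmax were derived from the profiles.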

clearance [mL/min/kg]	SMILES
35	O=C(O)CCNC(=O)c1ccc(CN(c2ccc(C3=CCCCC3)cc2)c2nc(-c3ccccc3)cs2)cc1

Tested on: not listed separately
Assay: Half life in fasted Sprague-Dawley rat plasma at 1.9 mg/kg, iv by HTLC-MS/MS analysis
Assay type: ADME, organism-based
Design: dose 1.9 mg/kg, route intravenous
Settings: not given
How it was run: as §2

half-life [min]	SMILES
37	O=C(O)CCNC(=O)c1ccc(CN(c2ccc(C3=CCCCC3)cc2)c2nc(-c3ccccc3)cs2)cc1

Tested on: not listed separately
Assay: Cmax in fasted Sprague-Dawley rat at 1.66 mg/kg, iv and 3.34 mg/kg, po by HTLC-MS/MS analysis
Assay type: ADME, organism-based
Settings: in vivo
How it was run: as §2

Cmax [ng/mL]	SMILES
704	O=C(O)CCNC(=O)c1ccc(CN(c2ccc3c(c2)CCC3)c2nc(-c3ccc(OC(F)(F)F)cc3)cs2)cc1
920	O=C(O)CCNC(=O)c1ccc(CN(c2ccc3c(c2)CCC3)c2nc(-c3ccc(C(F)(F)F)cc3)cs2)cc1

Tested on: not listed separately
Assay: Oral bioavailability in fasted Sprague-Dawley rat at 3.7 mg/kg by HTLC-MS/MS analysis
Assay type: ADME, organism-based
Settings: in vivo
How it was run: as §1

bioavailability [%]	SMILES
5	O=C(O)CCNC(=O)c1ccc(CN(c2ccc(C3=CCCCC3)cc2)c2nc(-c3ccccc3)cs2)cc1

Tested on: not listed separately
Assay: Cmax in fasted Sprague-Dawley rat at 1.9 mg/kg, iv and 3.7 mg/kg, po by HTLC-MS/MS analysis
Assay type: ADME, organism-based
Settings: in vivo
How it was run: as §2

Cmax [ng/mL]	SMILES
94	O=C(O)CCNC(=O)c1ccc(CN(c2ccc(C3=CCCCC3)cc2)c2nc(-c3ccccc3)cs2)cc1

Tested on: not listed separately
Assay: Half life in fasted Sprague-Dawley rat plasma at 1.66 mg/kg, iv by HTLC-MS/MS analysis
Assay type: ADME, organism-based
Design: dose 1.66 mg/kg, route intravenous
Settings: not given
How it was run: as §2

half-life [min]	SMILES
61	O=C(O)CCNC(=O)c1ccc(CN(c2ccc3c(c2)CCC3)c2nc(-c3ccc(OC(F)(F)F)cc3)cs2)cc1
131	O=C(O)CCNC(=O)c1ccc(CN(c2ccc3c(c2)CCC3)c2nc(-c3ccc(C(F)(F)F)cc3)cs2)cc1

Target: not listed separately
Assay: Binding affinity to glucagon receptor in monkey liver membrane by membrane filter assay
Assay type: cell membranes, Macaca mulatta
Settings: not given

IC50 [nM]	SMILES
94	O=C(O)CCNC(=O)c1ccc(CN(c2ccc3c(c2)CCC3)c2nc(-c3ccc(OC(F)(F)F)cc3)cs2)cc1
81	O=C(O)CCNC(=O)c1ccc(CN(c2ccc3c(c2)CCC3)c2nc(-c3ccc(C(F)(F)F)cc3)cs2)cc1

Tested on: not listed separately
Assay: Tmax in fasted Sprague-Dawley rat at 1.9 mg/kg, iv and 3.7 mg/kg, po by HTLC-MS/MS analysis
Assay type: ADME, organism-based
Settings: in vivo
How it was run: (§3)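 Plasma concentration–time profiles were recorded after separate intravenous and peroral dosing at the per-compound doses listed. T_max is reported in min alongside C_max (ng/mL), intravenous half-life and clearance ((mL/min)/kg).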

Tmax [h]	SMILES
1.5	O=C(O)CCNC(=O)c1ccc(CN(c2ccc(C3=CCCCC3)cc2)c2nc(-c3ccccc3)cs2)cc1

Target: T1, Gastric inhibitory polypeptide receptor
Assay: Binding affinity to human recombinant GIPR expressed in BHK cells by membrane filter assay
Assay type: cell-based
Settings: not given

IC50 [nM]	SMILES
770	O=C(O)CCNC(=O)c1ccc(CN(c2ccc3c(c2)CCC3)c2nc(-c3ccc(OC(F)(F)F)cc3)cs2)cc1
510	O=C(O)CCNC(=O)c1ccc(CN(c2ccc3c(c2)CCC3)c2nc(-c3ccc(C(F)(F)F)cc3)cs2)cc1
293	Cc1cc(N(Cc2ccc(C(=O)NCCC(=O)O)cc2)c2nc(-c3ccc(C(F)(F)F)cc3)cs2)ccc1C(C)C

Species: Homo sapiens
Assay: Selectivity ratio of IC50 for human recombinant glucagon receptor to IC50 for human recombinant GIPR
Settings: not given
How it was run: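 Competition binding of compounds to recombinant human glucagon and GIP receptors on BHK cell membranes, run in parallel as a scintillation proximity assay and, for selected compounds, as a membrane filtration assay.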

fold change (FC)	SMILES
5	O=C(O)CCNC(=O)c1ccc(CN(c2ccc(C3=CCCCC3)cc2)c2nc(-c3ccccc3)cs2)cc1
5	O=C(O)CCNC(=O)c1ccc(CN(c2ccc3c(c2)CCC3)c2nc(-c3ccc(OC(F)(F)F)cc3)cs2)cc1
5	O=C(NC[C@@H](O)C(=O)O)c1ccc(CN(c2ccc3c(c2)CCC3)c2nc(-c3ccc(OC(F)(F)F)cc3)cs2)cc1
5	O=C(O)CCNC(=O)c1ccc(CN(c2ccc3c(c2)CCC3)c2nc(-c3ccc(C(F)(F)F)cc3)cs2)cc1
5	Cc1cc(N(Cc2ccc(C(=O)NCCC(=O)O)cc2)c2nc(-c3ccc(C(F)(F)F)cc3)cs2)ccc1C(C)C

Species: Homo sapiens
Assay: Selectivity for human recombinant glucagon receptor over human GLP1R
Settings: not given

fold change (FC)	SMILES
> 50	O=C(O)CCNC(=O)c1ccc(CN(c2ccc(C3=CCCCC3)cc2)c2nc(-c3ccccc3)cs2)cc1
> 50	O=C(O)CCNC(=O)c1ccc(CN(c2ccc3c(c2)CCC3)c2nc(-c3ccc(OC(F)(F)F)cc3)cs2)cc1
> 50	O=C(NC[C@@H](O)C(=O)O)c1ccc(CN(c2ccc3c(c2)CCC3)c2nc(-c3ccc(OC(F)(F)F)cc3)cs2)cc1
> 50	O=C(O)CCNC(=O)c1ccc(CN(c2ccc3c(c2)CCC3)c2nc(-c3ccc(C(F)(F)F)cc3)cs2)cc1
> 50	Cc1cc(N(Cc2ccc(C(=O)NCCC(=O)O)cc2)c2nc(-c3ccc(C(F)(F)F)cc3)cs2)ccc1C(C)C

Tested on: Hepatocyte
Assay: Inhibition of glucagon-stimulated glucose production in rat primary hepatocytes
Assay type: functional, cell-based
Settings: not given

SMILES	inhibition
O=C(O)CCNC(=O)c1ccc(CN(c2ccc3c(c2)CCC3)c2nc(-c3ccc(OC(F)(F)F)cc3)cs2)cc1	inactive
O=C(O)CCNC(=O)c1ccc(CN(c2ccc3c(c2)CCC3)c2nc(-c3ccc(C(F)(F)F)cc3)cs2)cc1	inactive

Tested on: Hepatocyte
Assay: Inhibition of glucagon-stimulated glucose production in human primary hepatocytes preincubated for 10 mins before glucagon addition by NADH-linked hexokinase assay
Assay type: functional, cell-based
Settings: not given
How it was run: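 Cultured primary human hepatocytes were preincubated with compound for 10 min, then glycogenolysis was induced with 5 nM glucagon for 60 min. Glucose in the medium was measured against basal glycogenolysis. Albumin was present in the assay medium. IC50 was calculated from four experiments, mean ± SEM.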

SMILES	IC50 [µM]
O=C(O)CCNC(=O)c1ccc(CN(c2ccc3c(c2)CCC3)c2nc(-c3ccc(OC(F)(F)F)cc3)cs2)cc1	8.6
O=C(O)CCNC(=O)c1ccc(CN(c2ccc3c(c2)CCC3)c2nc(-c3ccc(C(F)(F)F)cc3)cs2)cc1	< 20

Tested on: not listed separately
Assay: Clearance in fasted Sprague-Dawley rat at 1.66 mg/kg, iv and 3.34 mg/kg, po by HTLC-MS/MS analysis
Assay type: ADME, organism-based
Settings: in vivo
How it was run: as §2

clearance [mL/min/kg]	SMILES
15	O=C(O)CCNC(=O)c1ccc(CN(c2ccc3c(c2)CCC3)c2nc(-c3ccc(OC(F)(F)F)cc3)cs2)cc1
13	O=C(O)CCNC(=O)c1ccc(CN(c2ccc3c(c2)CCC3)c2nc(-c3ccc(C(F)(F)F)cc3)cs2)cc1

Tested on: not listed separately
Assay: Tmax in fasted Sprague-Dawley rat at 1.66 mg/kg, iv and 3.34 mg/kg, po by HTLC-MS/MS analysis
Assay type: ADME, organism-based
Settings: in vivo
How it was run: as §3

Tmax [h]	SMILES
4	O=C(O)CCNC(=O)c1ccc(CN(c2ccc3c(c2)CCC3)c2nc(-c3ccc(OC(F)(F)F)cc3)cs2)cc1
1	O=C(O)CCNC(=O)c1ccc(CN(c2ccc3c(c2)CCC3)c2nc(-c3ccc(C(F)(F)F)cc3)cs2)cc1

Target: Glucagon receptor (Mus musculus, UniProt Q61606)
Sequence (Q61606 whole entry): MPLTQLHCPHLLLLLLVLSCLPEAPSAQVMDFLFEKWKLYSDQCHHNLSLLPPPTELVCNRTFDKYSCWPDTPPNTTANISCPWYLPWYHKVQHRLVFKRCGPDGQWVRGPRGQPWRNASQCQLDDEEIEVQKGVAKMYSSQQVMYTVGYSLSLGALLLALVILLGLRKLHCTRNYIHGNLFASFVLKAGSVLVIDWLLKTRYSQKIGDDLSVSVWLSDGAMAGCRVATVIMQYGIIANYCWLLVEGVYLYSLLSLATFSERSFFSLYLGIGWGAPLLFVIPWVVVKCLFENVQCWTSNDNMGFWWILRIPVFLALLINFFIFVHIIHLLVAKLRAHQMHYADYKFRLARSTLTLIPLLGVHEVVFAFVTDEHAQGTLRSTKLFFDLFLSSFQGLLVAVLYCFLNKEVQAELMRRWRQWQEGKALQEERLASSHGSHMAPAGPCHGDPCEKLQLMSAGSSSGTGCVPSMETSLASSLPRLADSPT
Assay: Binding affinity to glucagon receptor in mouse liver membrane by membrane filter assay
Assay type: cell membranes
Settings: not given

IC50 [nM]	SMILES
680	O=C(O)CCNC(=O)c1ccc(CN(c2ccc3c(c2)CCC3)c2nc(-c3ccc(OC(F)(F)F)cc3)cs2)cc1
830	O=C(O)CCNC(=O)c1ccc(CN(c2ccc3c(c2)CCC3)c2nc(-c3ccc(C(F)(F)F)cc3)cs2)cc1

Target: Glucagon receptor (Rattus norvegicus, UniProt P30082)
Sequence (P30082 whole entry): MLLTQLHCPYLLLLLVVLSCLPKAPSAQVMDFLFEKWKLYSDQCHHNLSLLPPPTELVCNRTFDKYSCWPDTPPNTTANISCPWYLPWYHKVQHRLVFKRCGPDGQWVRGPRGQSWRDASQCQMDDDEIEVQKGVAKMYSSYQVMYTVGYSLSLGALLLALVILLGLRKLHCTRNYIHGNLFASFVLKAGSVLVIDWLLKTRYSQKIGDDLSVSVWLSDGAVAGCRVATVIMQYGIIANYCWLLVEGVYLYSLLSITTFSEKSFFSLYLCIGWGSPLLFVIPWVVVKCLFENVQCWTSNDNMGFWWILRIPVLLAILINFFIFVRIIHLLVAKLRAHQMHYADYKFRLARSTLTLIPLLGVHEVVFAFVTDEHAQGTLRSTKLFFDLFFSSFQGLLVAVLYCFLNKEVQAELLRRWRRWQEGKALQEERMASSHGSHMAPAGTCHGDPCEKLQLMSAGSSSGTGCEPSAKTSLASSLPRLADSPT
Assay: Binding affinity to glucagon receptor in rat liver membrane by membrane filter assay
Assay type: cell membranes
Settings: not given

IC50 [µM]	SMILES
4.4	O=C(O)CCNC(=O)c1ccc(CN(c2ccc3c(c2)CCC3)c2nc(-c3ccc(OC(F)(F)F)cc3)cs2)cc1
5.4	O=C(O)CCNC(=O)c1ccc(CN(c2ccc3c(c2)CCC3)c2nc(-c3ccc(C(F)(F)F)cc3)cs2)cc1

Target: T2, Glucagon receptor
Assay: Displacement of [125I]porcine glucagon from human recombinant glucagon receptor expressed in BHK cells by scintillation proximity assay
Assay type: cell-based
Settings: not given

IC50 [nM]	SMILES
130	O=C(O)CCNC(=O)c1ccc(CN(c2ccc(C3=CCCCC3)cc2)c2nc(-c3ccccc3)cs2)cc1
85	O=C(O)CCNC(=O)c1ccc(CN(c2ccc3c(c2)CCC3)c2nc(-c3ccc(OC(F)(F)F)cc3)cs2)cc1
225	O=C(NC[C@@H](O)C(=O)O)c1ccc(CN(c2ccc3c(c2)CCC3)c2nc(-c3ccc(OC(F)(F)F)cc3)cs2)cc1
86	O=C(O)CCNC(=O)c1ccc(CN(c2ccc3c(c2)CCC3)c2nc(-c3ccc(C(F)(F)F)cc3)cs2)cc1
119	Cc1cc(N(Cc2ccc(C(=O)NCCC(=O)O)cc2)c2nc(-c3ccc(C(F)(F)F)cc3)cs2)ccc1C(C)C
